Values after ≈ are worked out from the molar mass of the structure shown.
Legend:
[1] = tested on: Aeromonas allosaccharophila; assay: Antimicrobial activity against Aeromonas allosaccharophila AL-1 expressing beta-lactamase PER6 by agar dilution method; format: functional
Outline: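 The test organism was environmental isolate AL-1, recovered from Seine River water on MacConkey agar containing ceftazidime (2 μg/ml). It was identified by API 32GN and 16S rRNA gene sequencing. MICs were determined by agar dilution on Mueller-Hinton agar and interpreted by CLSI guidelines.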

Escherichia coli [2] = assay: Antimicrobial activity against Escherichia coli DH10B harboring recombinant Aeromonas allosaccharophila AL-1 beta-lactamase PER6 by agar dilution method; format: functional; conditions: K-12 DH10B
Escherichia coli [3] = assay: Antimicrobial activity against Escherichia coli DH10B harboring recombinant Aeromonas allosaccharophila AL-1 beta-lactamase PER1 by agar dilution method; format: functional; conditions: K-12 DH10B
Escherichia coli [4] = assay: Antimicrobial activity against Escherichia coli DH10B harboring recombinant Aeromonas allosaccharophila AL-1 beta-lactamase PER2 by agar dilution method; format: functional; conditions: K-12 DH10B
Escherichia coli [5] = assay: Antimicrobial activity against Escherichia coli DH10B by agar dilution method; format: functional; conditions: K-12 DH10B
Outline: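 MICs measured by agar dilution on Mueller-Hinton agar plates, the method used for imipenem and imipenem combined with clavulanate; other MICs were obtained by Etest. Results were interpreted according to CLSI guidelines. Test strains were E. coli DH10B recombinants carrying cloned PER-1, PER-2 or PER-6 β-lactamase genes.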

[6] = tested on: Aeromonas allosaccharophila; assay: Ratio of Kcat to Km for Aeromonas allosaccharophila AL-1 beta-lactamase PER2
[7] = substrate: CC(=O)OCC1=C(C(=O)O)N2C(=O)[C@@H](NC(=O)Cc3cccs3)[C@H]2SC1; assay: (§1) Activity at Aeromonas allosaccharophila AL-1 beta-lactamase PER6
Outline: (§2)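 PER-6 enzyme was purified from a crude extract of E. coli DH10B(pPER-6). Purification used cation exchange on S-Sepharose at pH 6.8, then anion exchange on Q-Sepharose at pH 8. Purity was >90% by SDS-PAGE. The purified enzyme was used for hydrolysis and inhibition measurements.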

[8] = substrate: CC(C)(O/N=C(\C(=O)N[C@@H]1C(=O)N2C(C(=O)[O-])=C(C[n+]3ccccc3)CS[C@H]12)c1csc(N)n1)C(=O)O; assay: as §1; outline: as §2
[9] = substrate: CC1(C)S[C@@H]2[C@H](NC(=O)Cc3ccccc3)C(=O)N2[C@H]1C(=O)O; assay: as §1; outline: as §2
[10] = substrate: CC1(C)S[C@@H]2[C@H](NC(=O)[C@H](C(=O)O)c3ccsc3)C(=O)N2[C@H]1C(=O)O; assay: as §1; outline: as §2
[11] = substrate: CC1(C)S[C@@H]2[C@H](NC(=O)[C@H](N)c3ccccc3)C(=O)N2[C@H]1C(=O)O; assay: as §1; outline: as §2
[12] = substrate: CCN1CCN(C(=O)N[C@@H](C(=O)N[C@@H]2C(=O)N3[C@@H]2SC(C)(C)[C@@H]3C(=O)O)c2ccccc2)C(=O)C1=O; assay: as §1; outline: as §2
[13] = substrate: CO/N=C(\C(=O)N[C@@H]1C(=O)N2C(C(=O)O)=C(COC(C)=O)CS[C@H]12)c1csc(N)n1; assay: as §1; outline: as §2
[14] = substrate: CO/N=C(\C(=O)N[C@@H]1C(=O)N2C(C(=O)[O-])=C(C[N+]3(C)CCCC3)CS[C@H]12)c1csc(N)n1; assay: as §1; outline: as §2
[15] = substrate: CO/N=C(\C(=O)N[C@@H]1C(=O)N2C(C(=O)[O-])=C(C[n+]3cccc4c3CCC4)CS[C@H]12)c1csc(N)n1; assay: as §1; outline: as §2
[16] = substrate: C[C@@H](O)[C@H]1C(=O)N2C(C(=O)O)=C(SCCNC=N)C[C@H]12; assay: as §1; outline: as §2
[17] = substrate: C[C@@H](O)[C@H]1C(=O)N2C(C(=O)O)=C(S[C@@H]3CN[C@H](C(=O)N(C)C)C3)[C@H](C)[C@H]12; assay: as §1; outline: as §2
[18] = substrate: C[C@@H](O)[C@H]1C(=O)N2C(C(=O)O)=C(S[C@@H]3CN[C@H](C(=O)Nc4cccc(C(=O)O)c4)C3)[C@H](C)[C@H]12; assay: as §1; outline: as §2
[19] = substrate: C[C@H]1[C@H](NC(=O)/C(=N\OC(C)(C)C(=O)O)c2csc(N)n2)C(=O)N1S(=O)(=O)O; assay: as §1; outline: as §2
[20] = substrate: CC(=O)OCC1=C(C(=O)O)N2C(=O)[C@@H](NC(=O)Cc3cccs3)[C@H]2SC1; assay: (§3) Ratio of Kcat to Km for Aeromonas allosaccharophila AL-1 beta-lactamase PER6; outline: as §2
[21] = substrate: CC(C)(O/N=C(\C(=O)N[C@@H]1C(=O)N2C(C(=O)[O-])=C(C[n+]3ccccc3)CS[C@H]12)c1csc(N)n1)C(=O)O; assay: as §3; outline: as §2
[22] = substrate: CC1(C)S[C@@H]2[C@H](NC(=O)Cc3ccccc3)C(=O)N2[C@H]1C(=O)O; assay: as §3; outline: as §2
[23] = substrate: CC1(C)S[C@@H]2[C@H](NC(=O)[C@H](C(=O)O)c3ccsc3)C(=O)N2[C@H]1C(=O)O; assay: as §3; outline: as §2
[24] = substrate: CC1(C)S[C@@H]2[C@H](NC(=O)[C@H](N)c3ccccc3)C(=O)N2[C@H]1C(=O)O; assay: as §3; outline: as §2
[25] = substrate: CCN1CCN(C(=O)N[C@@H](C(=O)N[C@@H]2C(=O)N3[C@@H]2SC(C)(C)[C@@H]3C(=O)O)c2ccccc2)C(=O)C1=O; assay: as §3; outline: as §2
[26] = substrate: CO/N=C(\C(=O)N[C@@H]1C(=O)N2C(C(=O)O)=C(COC(C)=O)CS[C@H]12)c1csc(N)n1; assay: as §3; outline: as §2
[27] = substrate: CO/N=C(\C(=O)N[C@@H]1C(=O)N2C(C(=O)[O-])=C(C[N+]3(C)CCCC3)CS[C@H]12)c1csc(N)n1; assay: as §3; outline: as §2
[28] = substrate: CO/N=C(\C(=O)N[C@@H]1C(=O)N2C(C(=O)[O-])=C(C[n+]3cccc4c3CCC4)CS[C@H]12)c1csc(N)n1; assay: as §3; outline: as §2
[29] = substrate: C[C@@H](O)[C@H]1C(=O)N2C(C(=O)O)=C(SCCNC=N)C[C@H]12; assay: as §3; outline: as §2
[30] = substrate: C[C@@H](O)[C@H]1C(=O)N2C(C(=O)O)=C(S[C@@H]3CN[C@H](C(=O)N(C)C)C3)[C@H](C)[C@H]12; assay: as §3; outline: as §2
[31] = substrate: C[C@@H](O)[C@H]1C(=O)N2C(C(=O)O)=C(S[C@@H]3CN[C@H](C(=O)Nc4cccc(C(=O)O)c4)C3)[C@H](C)[C@H]12; assay: as §3; outline: as §2
[32] = substrate: C[C@H]1[C@H](NC(=O)/C(=N\OC(C)(C)C(=O)O)c2csc(N)n2)C(=O)N1S(=O)(=O)O; assay: as §3; outline: as §2

CO/N=C(\C(=O)N[C@@H]1C(=O)N2C(C(=O)[O-])=C(C[n+]3cccc4c3CCC4)CS[C@H]12)c1csc(N)n1 [CEFPIROME]
MIC [1]: 0.5 µg/mL (≈ 0.972 µM) | MIC (Escherichia coli [2]): 8 µg/mL | MIC (Escherichia coli [3]): 16 µg/mL | MIC (Escherichia coli [4]): 16 µg/mL | MIC (Escherichia coli [5]): 0.06 µg/mL (≈ 0.117 µM)

CO[C@@]1(NC(=O)C(C(=O)O)c2ccc(O)cc2)C(=O)N2C(C(=O)O)=C(CSc3nnnn3C)CO[C@@H]21 (some centres undefined) [MOXALACTAM]
MIC [1]: < 0.06 µg/mL | MIC (Escherichia coli [2]): 2 µg/mL | MIC (Escherichia coli [3]): 1 µg/mL | MIC (Escherichia coli [4]): 0.5 µg/mL | MIC (Escherichia coli [5]): 0.12 µg/mL (≈ 0.231 µM)

CO/N=C(\C(=O)N[C@@H]1C(=O)N2C(C(=O)[O-])=C(C[N+]3(C)CCCC3)CS[C@H]12)c1csc(N)n1
MIC [1]: 0.5 µg/mL (≈ 1.04 µM) | MIC (Escherichia coli [2]): 32 µg/mL | MIC (Escherichia coli [3]): 16 µg/mL | MIC (Escherichia coli [4]): 32 µg/mL | kcat/Km [6]: 20000 M⁻¹ s⁻¹

C[C@H]1[C@H](NC(=O)/C(=N\OC(C)(C)C(=O)O)c2csc(N)n2)C(=O)N1S(=O)(=O)O [AZTREONAM]
MIC [1]: 1 µg/mL (≈ 2.3 µM) | MIC (Escherichia coli [2]): > 256 µg/mL | MIC (Escherichia coli [3]): > 256 µg/mL | MIC (Escherichia coli [4]): > 256 µg/mL | kcat/Km [6]: 120000 M⁻¹ s⁻¹

CO[C@@]1(NC(=O)Cc2cccs2)C(=O)N2C(C(=O)O)=C(COC(N)=O)CS[C@@H]21 [CEFOXITIN]
MIC [1]: 0.5 µg/mL (≈ 1.17 µM) | MIC (Escherichia coli [2]): 2 µg/mL | MIC (Escherichia coli [3]): 2 µg/mL | MIC (Escherichia coli [4]): 2 µg/mL | MIC (Escherichia coli [5]): 1 µg/mL (≈ 2.34 µM) | kcat/Km [6]: < 10000 M⁻¹ s⁻¹

CCN1CCN(C(=O)N[C@@H](C(=O)N[C@@H]2C(=O)N3[C@@H]2SC(C)(C)[C@@H]3C(=O)O)c2ccccc2)C(=O)C1=O [PIPERACILLIN]
MIC [1]: 4 µg/mL (≈ 7.73 µM) | MIC (Escherichia coli [2]): 256 µg/mL | MIC (Escherichia coli [3]): 32 µg/mL | MIC (Escherichia coli [4]): 256 µg/mL | MIC (Escherichia coli [5]): 1 µg/mL (≈ 1.93 µM) | kcat/Km [6]: 200000 M⁻¹ s⁻¹

C[C@@H](O)[C@H]1C(=O)N2C(C(=O)O)=C(S[C@@H]3CN[C@H](C(=O)Nc4cccc(C(=O)O)c4)C3)[C@H](C)[C@H]12
MIC [1]: 0.5 µg/mL (≈ 1.05 µM) | MIC (Escherichia coli [5]): < 0.03 µg/mL

CC(C)(O/N=C(\C(=O)N[C@@H]1C(=O)N2C(C(=O)[O-])=C(C[n+]3ccccc3)CS[C@H]12)c1csc(N)n1)C(=O)O [CEFTAZIDIME]
MIC [1]: 128 µg/mL (≈ 234 µM) | MIC (Escherichia coli [2]): > 256 µg/mL | MIC (Escherichia coli [3]): > 256 µg/mL | MIC (Escherichia coli [4]): > 256 µg/mL | MIC (Escherichia coli [5]): 0.5 µg/mL (≈ 0.915 µM) | kcat/Km [6]: 430000 M⁻¹ s⁻¹

B1: Extended-spectrum beta-lactamase PER-6 (Aeromonas allosaccharophila), D5HSX5 (protein)
chain: MNVIAKGVFTTTALLMLSLSSWVVSAQSPLLKEQIETIVTGKKATVGVAVWGPDDLEPLLVNPFEKFPMQSVFKMHLAMLVLHQVDQGKLDLNKTVAVNRAAVLQNTWSPMMKDHQGDEFTVTVQQLLQYSVSHSDNVACDLLFELVGGPAALHAYIQSLGIKETEVVANEAQMHADDQVQYKNWTSMKAAAQLLRKFEQKKQLSETSQALLWKWMVETTTGPQRLKGLLPAGTVVAHKTGTSGVRAGKTAATNDIGVIMLPDGRPLLVAVFVKDSAESARTNEAIIAQVAQAAYQFELKKLSAVSPD
Km [7]: 55 µM | kcat [7]: 8 s⁻¹ | Km [8]: 1000 µM | kcat [8]: 12 s⁻¹ | Km [9]: 200 µM | kcat [9]: 5 s⁻¹ | Km [10]: 9 µM | kcat [10]: 0.4 s⁻¹ | Km [11]: 20 µM | kcat [11]: 1 s⁻¹ | Km [12]: 4 µM | kcat [12]: 0.1 s⁻¹ | Km [13]: 900 µM | kcat [13]: 40 s⁻¹ | Km [14]: 2000 µM | kcat [14]: 10 s⁻¹ | Km [15]: 1500 µM | kcat [15]: 12 s⁻¹ | Km [16]: 1.5 µM | kcat [16]: 0.006 s⁻¹ | Km [17]: 10 µM | kcat [17]: 0.004 s⁻¹ | Km [18]: 7 µM | kcat [18]: 0.002 s⁻¹ | Km [19]: 40 µM | kcat [19]: 3 s⁻¹ | kcat/Km [20]: 145000 M⁻¹ s⁻¹ | kcat/Km [21]: 1e+07 M⁻¹ s⁻¹ | kcat/Km [22]: 25000 M⁻¹ s⁻¹ | kcat/Km [23]: 50000 M⁻¹ s⁻¹ | kcat/Km [24]: 50000 M⁻¹ s⁻¹ | kcat/Km [25]: 25000 M⁻¹ s⁻¹ | kcat/Km [26]: 45000 M⁻¹ s⁻¹ | kcat/Km [27]: 5000 M⁻¹ s⁻¹ | kcat/Km [28]: 8000 M⁻¹ s⁻¹ | kcat/Km [29]: 4000 M⁻¹ s⁻¹ | kcat/Km [30]: 400 M⁻¹ s⁻¹ | kcat/Km [31]: 300 M⁻¹ s⁻¹ | kcat/Km [32]: 7.5e+07 M⁻¹ s⁻¹
